Screening data as filed in PubChem.
The entries come from a sample that favours hits as a whole.
697 NFkB inh – lowers PMA/ionomycin-induced NF-kB signal in 697 B cells; 697 B-cell NF-kB luciferase reporter, 16 h; inhibition, % at 4 µM; hit rate 0.33% among 330,000; AID 435022; in the data active = inhibition above about 35%
CHOP inh – inhibitors of CHOP induction in ER stress response | CHO-K1 CHOP-promoter luciferase, tunicamycin-induced, 15-18 h | inhibition, % at 10 µM | hit rate 3.8% among 220,000;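 active = compounds that reduced the stress-induced luciferase reporter signal by more than about 70% of percent inhibition, limit read from the data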;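 also: 0% = tunicamycin plus vehicle and 100% = wells without tunicamycin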
UPR CHOP act – activators of apoptotic arm of unfolded protein response (CHOP) | CHO-CHOP luciferase reporter, UPR activation, luminescence; percent of tunicamycin response over DMSO baseline | activation, % at 10 µM | hit rate 0.34% among 330,000;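 active = at 10 µM dose, activation of 40% or more, normalized to positive control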;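 also: 100% = tunicamycin at 10 µg/mL and 0% = DMSO alone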
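Test system: CHO-CHOP cells, stable luciferase reporter of PERK-eIF2a-CHOP signalling | Quantity: 500 CHO-CHOP cells per well | Buffer or medium: F12 plus 10% serum | Compound dosing: 10 µM single point, 0.5% DMSO | Schedule: 6 h compound treatment, 37 °C | Signal: Luciferase luminescence | Control set: Tunicamycin high control, DMSO low control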
UPR XBP1 act – adaptive UPR (XBP1) activation; CHO-XBP1 luciferase reporter, IRE1-XBP1 UPR activation, luminescence; percent of tunicamycin response, DMSO as zero; activation, % at 20 µM; hit rate 0.33% among 330,000;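 active = versus positive control, 20 µM dose yields 30% or more activation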;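 also: 100% = tunicamycin at 10 µg/mL and 0% = DMSO only wells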
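Signal: luciferase luminescence; Assay system: CHO-XBP1 luciferase reporter cells; Amount: one thousand reporter cells per well; Dosing: 20 µM single concentration, DMSO 1%; Benchmarks: high control tunicamycin 10 µg/mL final, low control DMSO vehicle only; Schedule: 6 h compound exposure at 37 °C, 5% CO2; Evaluation: percent activation relative to tunicamycin reference.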
Jurkat NFkB inh – lowers PMA/ionomycin-induced NF-kB signal in Jurkat cells; inhibition, % at 4 µM; AID 435003; PMA/ionomycin-induced NF-kB luciferase reporter, luminescence; hit rate 0.53% among 330,000; in the data active = inhibition above about 50%
CHOP inh conf – confirmation of CHOP induction inhibitors; inhibition, % at 10 µM; hit rate 45% among 2,100; CHO-CHOP promoter luciferase reporter, tunicamycin-induced, luminescence; shares compounds with CHOP inh;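 active = mean of three repeat readings of reporter signal inhibition above a set limit, cut at about 70% in these data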;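 also: 0% = tunicamycin plus vehicle and 100% = wells lacking tunicamycin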
Jurkat NFkB conf – inhibitors of the PMA/ionomycin-induced NF-kB reporter in Jurkat cells, retest | shares compounds with Jurkat NFkB inh | Jurkat NF-kB luciferase, 16 h | inhibition, % at 4 µM | hit rate 27% among 2,700 | AID 435020;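 active = inhibition reaching about 45% at 4 µM in either replicate, limit read from the data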;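 also: plate controls were PMA/ionomycin stimulated DMSO wells for no effect and unstimulated DMSO wells for full effect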
697 NFkB conf – inhibitors of the PMA/ionomycin-induced NF-kB reporter in 697 B cells, retest. AID 449746. shares compounds with 697 NFkB inh. hit rate 35% among 2,000. 697 B-cell NF-kB luciferase, 16 h. inhibition, % at 4 µM; in the data active = inhibition mostly above about 28%, no sharp cut-off; inactive = mostly below about 22%
* hit, by the source's call; i = inactive; / = no result shown.

SMILES	697 NFkB inh	CHOP inh	UPR CHOP act	UPR XBP1 act	Jurkat NFkB inh	CHOP inh conf	Jurkat NFkB conf	697 NFkB conf
Cc1nn(-c2ccccc2)c(C)c1C(=O)OCC(=O)Nc1cccc(S(N)(=O)=O)c1	-3	/	-3	-4	-4	/	/	/
CCOC(=O)C1CCN(C(=O)c2cccc(S(=O)(=O)NCc3ccccc3)c2)CC1	4	/	1	-2	-3	/	/	/
O=C1NC2=C(C(=O)CCC2)C(c2ccc(OC(F)F)cc2)N1 (configuration not stated)	-2	/	-2	-1	-16	/	/	/
CC(C)(C)c1ccc(-c2noc(CCC(N)=O)n2)cc1	93*	100*	-9	-5	19	113*	/	94*
O=C(CCN1C(=O)NC2(CCCC2)C1=O)Nc1ccc(-c2nc3ccccc3s2)cc1	-264	/	-2	-3	-181	/	-80	-332
CC1=C(C)/C(=N\OS(=O)(=O)c2ccccc2)C=CC1=O	-69	/	-11	-6	55*	124*	18	/
Cc1ccc(-n2ncc3c(NCc4cccnc4)ncnc32)cc1C	-261	/	9	-3	-104	/	/	-266
COc1ccc2oc(=O)c(C(=O)Nc3ccccc3O)cc2c1	-279	101*	1	2	-201	21	-108	-296
COc1cccc(NC(=O)CN(C)C(=O)CN2C(=O)c3ccc([N+](=O)[O-])cc3C2=O)c1	16	/	-1	3	9	/	/	/
CCn1c(C)nc2cc(-c3nc4n(n3)Cc3ccccc3-4)ccc21	70*	/	-12	-15	91*	138*	91*	74*
NC(=O)c1ccccc1NC(=O)c1ccc2ccccc2c1	-224	/	5	-5	-175	/	-105	/
CCOC(=O)/C=C/S(=O)(=O)c1ccc(NC(C)=O)cc1	20	/	-12	-8	53*	121*	38	/
CC(C)(C)c1ccc(NC(=O)Nc2ccc(F)cc2)cc1	-255	103*	6	2	-170	107*	-171	-317
CCCCCCCCCCCCCCCC[n+]1cccc2ccccc21	62*	106*	36	23	88*	120*	88*	23*
Cc1ccc(C(=O)Nc2cnc3ccccc3c2)cc1	-304	98*	-10	-6	59*	117*	73*	-222
CCC(=O)N1c2ccc(S(=O)(=O)N3CCOCC3)cc2CC1C (configuration not stated)	-7	/	-1	0	2	/	/	/
CCOc1ccc(-c2cc(CCCC(=O)NCc3ccc(C)cc3)no2)cc1	48*	96*	-3	-3	-7	78*	/	37*
Cc1ccc(/C=C2\SC(=S)N(CCCC(=O)Nc3ccccn3)C2=O)cc1	81*	111*	-11	-8	5	114*	/	96*
CCOc1ccc(-c2nc(CSCC(=O)NCc3ccco3)c(C)o2)cc1	99*	106*	-9	-7	40	118*	/	99*
COc1cc(/C=C/c2nc(N)nc(-c3ccccc3O)n2)cc(OC)c1OC	36*	96*	9	4	47	76*	/	21
CCC(=O)c1ccc(Oc2nc3c(c(=O)n(C)c(=O)n3C)n2CC)cc1	-24	/	1	-2	7	/	/	/
C/C(=N/N=C/c1ccc(N(C)C)cc1)c1ccccc1	-274	58	-7	-7	-163	/	1	-48
O=C(N/N=C/C(Br)=C/c1ccccc1)c1ccncc1	-71	-23	12	2	21	/	/	/
COc1ccccc1Nc1nc(NCc2ccco2)c2ccccc2n1	-31	12	3	1	-21	/	/	/
O=C(O)c1ccc(N/N=C/c2ccc3nccnc3c2)cc1	20	101*	-10	-6	60*	116*	18	/
SMILES	697 NFkB inh	CHOP inh	UPR CHOP act	UPR XBP1 act	Jurkat NFkB inh	CHOP inh conf	Jurkat NFkB conf	697 NFkB conf
COc1ccc(CCNC(=O)CCC(=O)Nc2ccccc2[N+](=O)[O-])cc1OC	-34	/	1	-2	-16	/	/	/
CC1=CC(C)(C)Nc2ccc(OC(=O)c3ccco3)cc21	79*	/	-8	-11	14	-233	/	38*
CC1Cc2nc(SCC(=O)Nc3ccc(F)cc3)n(C)c(=O)c2S1 (configuration not stated)	-22	21	-3	-1	1	/	/	/
CC(=O)C[C@@H](O)CC(=O)[C@@H]1OC(=O)CCCCCCCc2ccccc21	-21	/	3	1	-20	/	/	/
O=C(O)c1cccc(COc2ccc(CO)cc2Cl)c1	75*	97*	-11	-10	94*	121*	89*	59*
O=C1c2ccccc2C(=O)C1c1nccc2ccccc12	-321	106*	-8	-12	-43	104*	/	-271
CC1CCN(c2nc3ccc(C(=O)O)cc3s2)CC1	52*	97*	-11	-16	83*	108*	78*	42*
Cc1ccc(-c2nc3sc4c(c3c(=O)n2N)CCCC4)cc1	-192	36	1	1	-188	/	-122	/
Clc1ccc(OCc2nc(-c3ccncc3)no2)c(Br)c1	-196	63	4	1	-166	/	-96	/
O=C(NCC1COCCO1)c1cc(COc2ccc(F)cc2F)on1 (configuration not stated)	24	/	-2	-3	-3	/	/	/
COC(=O)/C(=C1/Oc2cc(C)oc(=O)c2S1)C(F)(F)F	-324	111*	5	-4	69*	112*	11	-198
O=C(OCC(F)(F)F)c1cccc(COc2ccc3ccccc3c2)c1	58*	97*	-10	-12	77*	116*	42	33*
O=Nc1ccc(O)c2ncccc12	i	106*	-1	-6	60*	108*	25	i
O=C(CN1C(=O)c2ccccc2S1(=O)=O)c1ccc2c(c1)OCCCO2	94*	104*	-11	-11	96*	121*	94*	89*
C(=N\Nc1nc2ccccc2s1)/c1ccco1	-297	7	0	-4	-160	/	-100	-245
Cc1ccc2c(c1)cc(C(=O)NCc1ccccc1)n2C	i	/	2	-3	-49	/	/	i
CC(C)c1ccc(NC(=O)c2ccc(Br)o2)cc1	-262	18	3	-1	-172	/	-119	-295
Cc1ccc2nc(NC(=O)CSCC(=O)OCC(=O)c3ccc(Br)cc3)sc2c1	64*	100*	-7	-3	41	107*	/	54*
